Key:
[1] = Binding affinity to double stranded poly[d[G-C)]2 DNA; details: Homo sapiens
How it was run: (§1)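 UV-vis absorption titration: increasing concentrations of dsDNA (calf thymus DNA, poly[d(A-T)]2 or poly[d(G-C)]2) added to ligand in buffer. Hypochromicity and red-shift of the long-wavelength absorption band were followed. Binding constants were obtained by the half-reciprocal plot method.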

[2] = tested on: DNA; experiment: Binding affinity to calf thymus double stranded DNA; assay type: nucleic-acid assay; details: Bos taurus; how it was run: as §1
[3] = Binding affinity to double stranded poly[d[A-T)]2 DNA; details: Homo sapiens; how it was run: as §1
[4] = biological target: T1, DNA topoisomerase I (Leishmania donovani donovani) (UniProt Q9NJG8); experiment: Inhibition of Leishmania donovani topoisomerase 1-induced relaxation activity assessed as recovery of supercoiled DNA at 50 uM
T1 sequence (whole entry): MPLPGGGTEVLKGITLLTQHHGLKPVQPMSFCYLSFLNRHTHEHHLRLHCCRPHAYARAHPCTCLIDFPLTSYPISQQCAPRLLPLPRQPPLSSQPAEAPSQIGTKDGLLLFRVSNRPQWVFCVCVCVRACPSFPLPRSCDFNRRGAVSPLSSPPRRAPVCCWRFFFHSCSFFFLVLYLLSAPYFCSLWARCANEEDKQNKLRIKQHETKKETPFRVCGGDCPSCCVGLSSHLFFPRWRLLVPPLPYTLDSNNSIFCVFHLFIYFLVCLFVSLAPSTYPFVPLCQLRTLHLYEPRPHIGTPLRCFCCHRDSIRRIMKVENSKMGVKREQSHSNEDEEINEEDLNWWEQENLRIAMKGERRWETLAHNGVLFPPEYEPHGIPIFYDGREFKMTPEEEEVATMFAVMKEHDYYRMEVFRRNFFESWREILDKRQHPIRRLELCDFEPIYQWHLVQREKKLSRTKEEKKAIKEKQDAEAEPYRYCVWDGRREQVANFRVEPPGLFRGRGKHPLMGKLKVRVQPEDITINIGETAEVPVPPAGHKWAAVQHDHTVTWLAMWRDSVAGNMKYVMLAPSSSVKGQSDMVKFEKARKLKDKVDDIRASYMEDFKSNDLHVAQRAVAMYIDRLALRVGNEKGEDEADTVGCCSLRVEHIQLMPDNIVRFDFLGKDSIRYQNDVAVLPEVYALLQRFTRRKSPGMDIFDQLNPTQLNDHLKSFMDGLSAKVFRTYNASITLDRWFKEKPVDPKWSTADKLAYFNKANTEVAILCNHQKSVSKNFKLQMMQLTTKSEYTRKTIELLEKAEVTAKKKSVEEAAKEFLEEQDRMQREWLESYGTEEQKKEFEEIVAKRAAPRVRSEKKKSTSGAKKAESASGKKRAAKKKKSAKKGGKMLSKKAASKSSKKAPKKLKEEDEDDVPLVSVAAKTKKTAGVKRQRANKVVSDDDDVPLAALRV

[5] = biological target: T1, DNA topoisomerase I (Leishmania donovani donovani); experiment: Inhibition of Leishmania donovani topoisomerase 1-induced relaxation activity assessed as recovery of supercoiled DNA at 20 uM
[6] = biological target: T1, DNA topoisomerase I (Leishmania donovani donovani); experiment: Inhibition of Leishmania donovani topoisomerase 1-induced relaxation activity assessed as recovery of supercoiled DNA at 10 uM

SMILES	Ka [1]	Ka [2]	Ka [3]	inhibition [4] [%]	inhibition [5] [%]	inhibition [6] [%]
O=C1c2ccccc2C(=O)c2c1ccc1nc(-c3ccc(OCCCN4CCN(CCO)CC4)cc3)[nH]c21	2.2 10^5/M	1.9 10^5/M	3 10^5/M	5		
CN1CCN(CCCOc2ccc(-c3nc4ccc5c(c4[nH]3)C(=O)c3ccccc3C5=O)cc2)CC1	1.9 10^5/M	1 10^5/M	2.8 10^5/M	10		
O=C1c2ccccc2C(=O)c2c1ccc1nc(-c3ccc(OCCCn4cnnn4)cc3)[nH]c21	0.3 10^5/M	0.5 10^5/M	0.5 10^5/M	95	92	80
O=C1c2ccccc2C(=O)c2c1ccc1nc(-c3ccccn3)[nH]c21				75	20	9
O=C1c2ccccc2C(=O)c2c1ccc1nc(-c3ccc(OCCCn4ccnc4)cc3)[nH]c21	0.6 10^5/M	1.1 10^5/M	1.8 10^5/M	91	77	62
O=C1c2ccccc2C(=O)c2c1ccc1nc(-c3cccnc3)[nH]c21				80	15	9
CCN(CC)CCCOc1ccc(-c2nc3ccc4c(c3[nH]2)C(=O)c2ccccc2C4=O)cc1	2.3 10^5/M	1.9 10^5/M	3.2 10^5/M	10	2	
O=C1c2ccccc2C(=O)c2c1ccc1nc(-c3ccc(OCCCN4CCOCC4)cc3)[nH]c21	0.5 10^5/M	0.6 10^5/M	1.1 10^5/M	92	77	46
CC[C@@]1(O)C(=O)OCc2c1cc1n(c2=O)Cc2cc3ccccc3nc2-1				65	55	39
CN(C)CCCOc1ccc(-c2nc3ccc4c(c3[nH]2)C(=O)c2ccccc2C4=O)cc1	3 10^5/M	2.1 10^5/M	4.1 10^5/M	5		

Reference: ChEMBL document CHEMBL1139868, “Synthesis, DNA binding, and Leishmania topoisomerase inhibition activities of a novel series of anthra[1,2-d]imidazole-6,11-dione derivatives” (J Med Chem, 2007)
